Measured values of several laboratories.
Protocols differ between the studies behind these lines.
Matrix: Caco-2

| SMILES | conditions | quantity | value |
| --- | --- | --- | --- |
| CCC(=O)N[C@H]1Cc2cccc(C(=O)O)c2OB1O | 5 µM, 2 h, pH 7.4 | Papp B→A | 0.15 ×10⁻⁶ cm/s |
| CC(C)NCC(O)COc1cccc2ccccc12 (stereo not shown) |  | Papp B→A | 59.3 ×10⁻⁶ cm/s |
| CCCCN1C(=O)[C@@H]([C@@H](O)C2CCCCC2)NC(=O)C12CCN(Cc1ccc(Oc3ccc(C(=O)O)cc3)cc1)CC2.Cl |  | Papp | 1.6 ×10⁻⁶ cm/s |
| CCC(C)n1ncn(-c2ccc(N3CCN(c4ccc(OCC5COC(Cn6cncn6)(c6ccc(Cl)cc6Cl)O5)cc4)CC3)cc2)c1=O (stereo not shown) | 1 µM, pH 7.4 | Papp | 1.5 to 2.5 ×10⁻⁶ cm/s |
| Cc1ncsc1-c1ccc(CNC(=O)[C@@H]2C[C@@H](O)CN2C(=O)[C@@H](NC(=O)C2(F)CC2)C(C)(C)C)c(OCCOc2ccc(CN3CCN(c4cc(-c5ccccc5O)nnc4N)CC3)cc2)c1 | 2 h, pH 7.2 | Papp B→A | 3.8 ×10⁻⁶ cm/s |
| CCn1c(=O)c2c(nc(S)n2C)n(C)c1=O | 10 µM, 2 h | Papp B→A | 7 ×10⁻⁶ cm/s |
| Nc1nc2c(ncn2COCCO)c(=O)[nH]1 | 10 µM, 2 h, pH 7.4 | Papp B→A | 0.756 ×10⁻⁶ cm/s |
| CCOC(=O)[C@@]12C[C@@H]1[C@@H](n1ccc3c(NC)nc(C#Cc4ccc(Cl)s4)nc31)[C@H](O)[C@@H]2O | 10 µM, 2 h, pH 7.4 | Papp B→A | 22.2 ×10⁻⁶ cm/s |
| COc1cc(Cl)c(C(=O)N[C@@H](CN[C@H]2CC[C@@H](N)CC2)Cc2ccc(C#N)cc2)cc1-c1ccc(CN[C@H](C)c2ccc(C)cc2)o1 | 2 µM, 2 h, pH 7.2 | Papp B→A | 1.1 ×10⁻⁶ cm/s |
| C[C@H]1O[C@@H](O[C@H]2[C@@H](O)C[C@H](O[C@H]3[C@@H](O)C[C@H](O[C@H]4CC[C@@]5(C)[C@H](CC[C@@H]6[C@@H]5C[C@@H](O)[C@]5(C)[C@@H](C7=CC(=O)OC7)CC[C@]65O)C4)O[C@@H]3C)O[C@@H]2C)C[C@H](O)[C@@H]1O |  | Papp B→A | 14 ×10⁻⁶ cm/s |
| COc1cccc2c(-c3ccccc3)cc(-c3ccc(-c4ccc(C(=O)O)cc4)[nH]3)nc12 |  | Papp B→A | 7.44 ×10⁻⁶ cm/s |
| C[C@@H]1O[C@@H](OC[C@H]2O[C@@H](Oc3c(-c4ccc(O)c(O)c4)oc4cc(O)cc(O)c4c3=O)[C@H](O)[C@@H](O)[C@@H]2O)[C@H](O)[C@H](O)[C@H]1O | 1 mg/mL, pH 7.4 | Papp | 24.5 ×10⁻⁶ cm/s |
| CC(C)NCC(O)COc1cccc2ccccc12 (stereo not shown) |  | Papp | 20 ×10⁻⁶ cm/s |
| O=c1c(O)c(-c2ccc(O)cc2)oc2cc(O)cc(O)c12 | 1 mg/mL, pH 7.4 | Papp | 1.17 ×10⁻⁶ cm/s |
| CC[C@H](C)C(=O)N1CCC(NC(=O)Nc2ccc(OC(F)(F)F)c(F)c2)CC1 | 10 µM, 1 h, pH 7.4 | Papp B→A | 16.4 ×10⁻⁶ cm/s |
| COCCc1ccc(OCC(O)CNC(C)C)cc1 (stereo not shown) |  | Papp | 15 ×10⁻⁶ cm/s |
